In paper PMC4301071 (ACS Chemical Biology, 2014):
*1 amine or outer side, *2 acyl side, *3 side chain or, on linkers, in order; H or OH if unused. Where a SMILES comes first, the peptide text is derived from it. [ ]: non-standard residue; d: D form. The star is where a group is joined. X1 = CN(CCCC[C@H](N[*:1])C(=O)[*:2])CCCCN(O)C(=O)/C=C/C(=O)O; Biotin = O=C1N[C@H]2[C@H](CS[C@H]2CCCCC(=O)*)N1; Bpa = N[C@@H](Cc1ccc(C(=O)c2ccccc2)cc1)C(=O)O; PEG4 = NCCOCCOCCOCCOCCC(=O)O

How the values were obtained:
JHDM1A [1] = target: T1, JHDM1A (Homo sapiens, UniProt Q9Y2K7); test: Fluorescence polarization; type: binding
T1 sequence (Q9Y2K7 1-1162): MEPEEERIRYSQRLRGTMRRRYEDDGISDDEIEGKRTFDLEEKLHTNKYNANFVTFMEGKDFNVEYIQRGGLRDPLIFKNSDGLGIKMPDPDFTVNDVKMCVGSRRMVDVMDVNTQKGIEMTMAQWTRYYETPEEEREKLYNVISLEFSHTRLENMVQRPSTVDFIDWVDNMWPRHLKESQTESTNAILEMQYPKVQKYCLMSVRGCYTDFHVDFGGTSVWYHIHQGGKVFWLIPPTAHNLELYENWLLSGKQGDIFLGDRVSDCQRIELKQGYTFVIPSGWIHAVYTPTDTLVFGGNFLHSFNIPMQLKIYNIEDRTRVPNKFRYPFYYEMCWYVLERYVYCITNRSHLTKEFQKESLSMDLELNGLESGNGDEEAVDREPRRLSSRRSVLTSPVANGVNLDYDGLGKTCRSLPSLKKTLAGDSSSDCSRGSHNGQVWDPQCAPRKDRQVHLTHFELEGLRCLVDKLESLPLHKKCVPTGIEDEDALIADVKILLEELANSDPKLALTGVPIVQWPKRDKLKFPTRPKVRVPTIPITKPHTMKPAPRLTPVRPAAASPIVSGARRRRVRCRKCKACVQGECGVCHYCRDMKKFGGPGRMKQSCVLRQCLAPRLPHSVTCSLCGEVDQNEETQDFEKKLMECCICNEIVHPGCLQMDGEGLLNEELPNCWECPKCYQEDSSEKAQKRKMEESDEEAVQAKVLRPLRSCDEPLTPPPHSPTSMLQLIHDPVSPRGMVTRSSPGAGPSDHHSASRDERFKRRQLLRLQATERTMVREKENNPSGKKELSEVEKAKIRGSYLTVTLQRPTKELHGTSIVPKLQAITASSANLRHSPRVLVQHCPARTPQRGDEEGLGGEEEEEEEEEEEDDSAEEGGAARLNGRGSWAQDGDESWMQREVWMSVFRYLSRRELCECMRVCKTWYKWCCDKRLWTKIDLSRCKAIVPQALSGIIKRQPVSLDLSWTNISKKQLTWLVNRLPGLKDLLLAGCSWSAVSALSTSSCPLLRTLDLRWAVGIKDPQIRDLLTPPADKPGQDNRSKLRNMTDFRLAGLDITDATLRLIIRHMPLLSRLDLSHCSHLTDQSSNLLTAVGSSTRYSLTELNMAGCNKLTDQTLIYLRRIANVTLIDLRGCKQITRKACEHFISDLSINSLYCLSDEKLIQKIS

JHDM1A [2] = target: T1, JHDM1A; test: Affinity pulldown of purified JHDM1A in the presence of HeLa histone proteins; type: binding; conditions: in the absence of UV irradiation
Summary of the method: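 Acid-extracted HeLa histones were prepared by Triton lysis, then 0.2 N HCl overnight at 4 °C, then lyophilisation. Biotinylated peptide probe (20 μM) was loaded onto streptavidin magnetic beads for 30 min at 4 °C. Recombinant JHDM1A (5 μM) and equal amounts of histones were then added in 25 mM Tris, 100 mM NaCl, 5 μM NiCl2, pH 7.5, for 4 h at 4 °C. The 350 nm, 20 min UV step was omitted. Beads were washed in HEPES/1 M NaCl/1% Triton, then water.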

JMJD1C/KDM3C = JMJD1C/KDM3C (Homo sapiens, UniProt Q15652); test: Affinity pulldown from HeLa nuclear lysate, spectral count of JMJD1C/KDM3C; type: binding; conditions: HeLa nuclear extract
Summary of the method: (§1)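 HeLa cells were grown in DMEM with 10% FCS and 1% penicillin/streptomycin at 37 °C, 5% CO2. Nuclei were prepared by hypotonic swelling and douncing, extracted in 0.4 M NaCl/20% glycerol buffer, and dialysed into 20 mM HEPES, 100 mM KCl, 2 mM MgCl2, pH 7.9. Streptavidin bead pulldowns used 2 mL lysate, and a no-probe control was included. Bead-bound material was washed, reduced with 4 mM DTT, alkylated with 14 mM iodoacetamide, trypsin-digested on the beads overnight at 37 °C, and run on nanoLC-LTQ/Orbitrap. Searches used human UniProt at 1% FDR, with spectral-count quantification.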

JMJD2A/KDM4A [3] = target: T2, JMJD2A/KDM4A (Homo sapiens, UniProt O75164); test: Affinity pulldown from HeLa nuclear lysate, spectral count of JMJD2A/KDM4A; type: binding; conditions: HeLa nuclear extract, 20 μM probe 6
T2 sequence (O75164 2-1064): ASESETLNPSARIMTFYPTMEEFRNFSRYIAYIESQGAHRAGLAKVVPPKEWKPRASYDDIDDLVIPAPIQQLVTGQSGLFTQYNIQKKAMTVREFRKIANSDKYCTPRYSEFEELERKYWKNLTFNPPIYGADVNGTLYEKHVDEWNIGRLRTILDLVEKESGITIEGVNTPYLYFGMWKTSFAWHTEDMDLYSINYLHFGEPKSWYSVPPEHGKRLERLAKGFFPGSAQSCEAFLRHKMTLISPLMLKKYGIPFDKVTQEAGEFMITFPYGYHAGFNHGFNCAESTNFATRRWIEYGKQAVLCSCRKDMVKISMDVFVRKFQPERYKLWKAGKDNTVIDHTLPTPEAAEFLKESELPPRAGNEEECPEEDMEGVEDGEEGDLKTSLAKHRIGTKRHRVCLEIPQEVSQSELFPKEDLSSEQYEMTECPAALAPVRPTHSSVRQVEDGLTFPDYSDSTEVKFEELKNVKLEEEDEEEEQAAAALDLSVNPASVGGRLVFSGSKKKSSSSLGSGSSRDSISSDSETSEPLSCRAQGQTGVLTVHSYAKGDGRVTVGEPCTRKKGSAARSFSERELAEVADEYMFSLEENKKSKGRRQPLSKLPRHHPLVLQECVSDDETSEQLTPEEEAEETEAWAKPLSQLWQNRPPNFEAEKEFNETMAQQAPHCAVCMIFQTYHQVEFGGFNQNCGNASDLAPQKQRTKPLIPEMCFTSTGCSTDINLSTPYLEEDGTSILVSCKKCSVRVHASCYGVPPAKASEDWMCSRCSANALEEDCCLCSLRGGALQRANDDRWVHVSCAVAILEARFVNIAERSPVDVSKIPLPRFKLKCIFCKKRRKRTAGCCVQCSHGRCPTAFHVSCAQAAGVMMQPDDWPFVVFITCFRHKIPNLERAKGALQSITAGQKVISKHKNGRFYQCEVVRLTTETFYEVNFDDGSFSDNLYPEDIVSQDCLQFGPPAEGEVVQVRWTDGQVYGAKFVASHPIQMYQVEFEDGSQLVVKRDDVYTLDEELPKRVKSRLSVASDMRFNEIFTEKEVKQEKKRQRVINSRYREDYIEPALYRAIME

JMJD2A/KDM4A [4] = test: as above; type: binding, human; conditions: HeLa nuclear extract, 20 μM probe 6, recombinant KDM4A spiked in at 25 nM
PHF8/KDM7A = PHF8/KDM7A (Homo sapiens, UniProt Q9UPP1); test: Affinity pulldown from HeLa nuclear lysate, spectral count of PHF8/KDM7A; type: binding; conditions: HeLa nuclear extract
PHF8/KDM7A, sequence (Q9UPP1 whole entry): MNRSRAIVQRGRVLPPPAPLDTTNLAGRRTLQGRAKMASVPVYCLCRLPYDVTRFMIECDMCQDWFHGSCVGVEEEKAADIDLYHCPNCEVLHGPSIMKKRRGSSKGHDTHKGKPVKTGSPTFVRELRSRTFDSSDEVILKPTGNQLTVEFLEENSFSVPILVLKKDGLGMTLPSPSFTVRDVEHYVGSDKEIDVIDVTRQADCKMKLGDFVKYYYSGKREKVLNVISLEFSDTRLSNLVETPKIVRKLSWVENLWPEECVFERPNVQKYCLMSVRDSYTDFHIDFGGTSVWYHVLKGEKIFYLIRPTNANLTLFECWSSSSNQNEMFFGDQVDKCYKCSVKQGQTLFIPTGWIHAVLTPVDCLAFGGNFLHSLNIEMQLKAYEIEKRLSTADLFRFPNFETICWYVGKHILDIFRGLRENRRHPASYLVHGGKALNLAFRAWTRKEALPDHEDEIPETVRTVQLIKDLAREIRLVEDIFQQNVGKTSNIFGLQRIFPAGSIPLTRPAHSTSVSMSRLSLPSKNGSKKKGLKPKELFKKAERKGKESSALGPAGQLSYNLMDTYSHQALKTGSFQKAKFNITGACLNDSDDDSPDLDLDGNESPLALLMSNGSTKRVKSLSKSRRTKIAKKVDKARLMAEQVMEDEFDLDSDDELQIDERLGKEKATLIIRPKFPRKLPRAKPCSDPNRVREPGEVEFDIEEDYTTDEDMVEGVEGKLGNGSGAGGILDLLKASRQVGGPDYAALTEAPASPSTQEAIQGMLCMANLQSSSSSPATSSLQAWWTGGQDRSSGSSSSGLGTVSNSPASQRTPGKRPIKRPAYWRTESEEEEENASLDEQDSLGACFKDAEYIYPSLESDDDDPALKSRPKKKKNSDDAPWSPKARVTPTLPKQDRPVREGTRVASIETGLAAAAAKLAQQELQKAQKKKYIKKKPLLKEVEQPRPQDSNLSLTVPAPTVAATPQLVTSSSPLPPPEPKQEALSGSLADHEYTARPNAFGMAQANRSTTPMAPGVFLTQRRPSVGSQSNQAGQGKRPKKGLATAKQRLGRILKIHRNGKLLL
Summary of the method: as §1

CHD8 = CHD8 (Homo sapiens, UniProt Q9HCK8); test: Affinity pulldown from HeLa nuclear lysate, spectral count of CHD8; type: binding; conditions: HeLa nuclear extract
CHD8, sequence (Q9HCK8 whole entry): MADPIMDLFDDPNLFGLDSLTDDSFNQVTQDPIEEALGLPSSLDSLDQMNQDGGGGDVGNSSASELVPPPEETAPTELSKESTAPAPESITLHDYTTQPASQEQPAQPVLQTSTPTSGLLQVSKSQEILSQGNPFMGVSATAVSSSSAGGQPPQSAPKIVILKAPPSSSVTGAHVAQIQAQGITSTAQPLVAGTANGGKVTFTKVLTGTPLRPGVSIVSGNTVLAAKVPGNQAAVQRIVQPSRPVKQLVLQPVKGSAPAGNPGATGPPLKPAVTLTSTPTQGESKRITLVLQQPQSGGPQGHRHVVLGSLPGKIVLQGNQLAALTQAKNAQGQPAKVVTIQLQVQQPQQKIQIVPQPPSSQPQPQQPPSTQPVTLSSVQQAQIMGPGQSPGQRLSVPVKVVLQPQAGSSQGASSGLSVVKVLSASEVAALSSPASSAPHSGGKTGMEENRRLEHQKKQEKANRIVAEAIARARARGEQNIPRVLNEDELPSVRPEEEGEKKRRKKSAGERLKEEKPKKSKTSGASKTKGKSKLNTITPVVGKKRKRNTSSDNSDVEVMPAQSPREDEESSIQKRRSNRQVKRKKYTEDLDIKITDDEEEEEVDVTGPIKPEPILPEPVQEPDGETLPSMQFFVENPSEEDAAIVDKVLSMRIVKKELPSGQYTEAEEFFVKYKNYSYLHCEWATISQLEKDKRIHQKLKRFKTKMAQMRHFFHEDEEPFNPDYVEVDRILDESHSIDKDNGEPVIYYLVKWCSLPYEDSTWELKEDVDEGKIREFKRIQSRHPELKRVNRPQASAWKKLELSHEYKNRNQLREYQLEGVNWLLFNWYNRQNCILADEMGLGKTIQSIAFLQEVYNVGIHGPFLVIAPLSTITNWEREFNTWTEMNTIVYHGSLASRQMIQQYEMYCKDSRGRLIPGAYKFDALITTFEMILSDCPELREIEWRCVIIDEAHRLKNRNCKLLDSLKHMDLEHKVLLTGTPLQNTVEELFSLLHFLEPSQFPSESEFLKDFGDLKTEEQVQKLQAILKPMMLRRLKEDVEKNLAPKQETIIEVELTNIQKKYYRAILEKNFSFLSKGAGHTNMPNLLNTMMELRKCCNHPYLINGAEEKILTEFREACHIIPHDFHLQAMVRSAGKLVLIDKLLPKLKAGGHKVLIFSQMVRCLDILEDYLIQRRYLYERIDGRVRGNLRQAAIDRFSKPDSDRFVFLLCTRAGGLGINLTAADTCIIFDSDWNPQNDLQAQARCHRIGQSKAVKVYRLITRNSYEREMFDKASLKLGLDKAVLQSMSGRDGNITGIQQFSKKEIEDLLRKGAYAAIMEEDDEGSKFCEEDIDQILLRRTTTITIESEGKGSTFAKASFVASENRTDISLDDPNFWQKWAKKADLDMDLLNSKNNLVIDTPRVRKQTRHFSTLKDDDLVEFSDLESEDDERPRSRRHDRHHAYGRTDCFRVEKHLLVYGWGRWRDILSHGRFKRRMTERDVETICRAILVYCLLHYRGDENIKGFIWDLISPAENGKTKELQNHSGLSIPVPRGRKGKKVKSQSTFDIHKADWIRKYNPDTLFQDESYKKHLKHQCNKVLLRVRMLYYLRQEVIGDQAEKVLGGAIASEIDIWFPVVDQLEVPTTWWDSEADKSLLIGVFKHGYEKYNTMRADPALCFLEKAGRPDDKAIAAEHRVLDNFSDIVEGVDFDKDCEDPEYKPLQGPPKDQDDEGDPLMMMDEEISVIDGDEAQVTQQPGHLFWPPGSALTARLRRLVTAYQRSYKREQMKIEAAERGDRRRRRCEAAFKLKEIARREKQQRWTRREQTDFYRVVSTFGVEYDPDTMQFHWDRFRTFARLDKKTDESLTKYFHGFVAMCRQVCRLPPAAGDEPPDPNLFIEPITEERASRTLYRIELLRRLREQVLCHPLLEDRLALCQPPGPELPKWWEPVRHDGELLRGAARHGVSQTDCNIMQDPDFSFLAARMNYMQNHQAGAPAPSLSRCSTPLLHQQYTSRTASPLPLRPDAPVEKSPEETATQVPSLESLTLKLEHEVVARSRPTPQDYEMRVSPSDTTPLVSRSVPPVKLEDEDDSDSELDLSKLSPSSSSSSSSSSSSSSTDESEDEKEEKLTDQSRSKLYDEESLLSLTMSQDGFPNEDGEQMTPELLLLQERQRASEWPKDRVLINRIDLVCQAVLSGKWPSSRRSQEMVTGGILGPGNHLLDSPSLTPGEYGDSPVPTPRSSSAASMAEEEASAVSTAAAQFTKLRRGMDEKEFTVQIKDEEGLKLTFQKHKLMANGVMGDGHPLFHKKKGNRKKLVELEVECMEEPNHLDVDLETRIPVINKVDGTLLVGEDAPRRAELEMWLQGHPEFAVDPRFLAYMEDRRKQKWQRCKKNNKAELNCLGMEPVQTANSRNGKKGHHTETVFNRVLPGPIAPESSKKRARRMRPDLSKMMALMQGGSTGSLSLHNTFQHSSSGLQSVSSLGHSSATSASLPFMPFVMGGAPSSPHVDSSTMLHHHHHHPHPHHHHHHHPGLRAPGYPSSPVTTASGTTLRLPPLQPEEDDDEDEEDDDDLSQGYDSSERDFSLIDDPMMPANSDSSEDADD
Summary of the method: as §1

CHD7 = CHD7 (Homo sapiens, UniProt Q9P2D1); test: Affinity pulldown from HeLa nuclear lysate, spectral count of CHD7; type: binding; conditions: HeLa nuclear extract
Summary of the method: as §1

HDAC1/2 = test: Affinity pulldown from HeLa nuclear lysate, spectral count of HDAC1/2; type: binding, human; conditions: HeLa nuclear extract
Summary of the method: as §1

[5] = 20 μM probe 6, recombinant KDM4A spiked in at 25 nM

- fold increased affinity compared to nonfunctionalized native H3K36me2 histone 20mer peptide (JHDM1A [1]): ~2 fold
- pulldown of JHDM1A (JHDM1A [2]): complete absence of JHDM1A
- spectral count, endogenous (JMJD1C/KDM3C; 20 μM probe 6): 6
- spectral count, spiked-in (JMJD1C/KDM3C; [5]): 3
- spectral count, endogenous (JMJD2A/KDM4A [3]): 0
- spectral count, endogenous (PHF8/KDM7A; 20 μM probe 6): 1
- spectral count, spiked-in (PHF8/KDM7A; [5]): 1
- spectral count, endogenous (CHD8; 20 μM probe 6): 2
- spectral count, spiked-in (CHD8; [5]): 3
- spectral count, endogenous (CHD7; 20 μM probe 6): 5
- spectral count, spiked-in (CHD7; [5]): 1
Structure (SMILES): CC(C)[C@H](NC(=O)CNC(=O)CNC(=O)[C@@H](NC(=O)[C@H](Cc1ccc(C(=O)c2ccccc2)cc1)NC(=O)CCOCCOCCOCCOCCNC(=O)CCCC[C@@H]1SC[C@@H]2NC(=O)N[C@@H]21)[C@@H](C)O)C(=O)N[C@@H](CCCCN(C)CCCCN(O)C(=O)/C=C/C(=O)O)C(=O)N[C@@H](CCCCN)C(=O)N1CCC[C@H]1C(=O)N[C@@H](Cc1c[nH]cn1)C(=O)N[C@@H](CCCNC(=N)N)C(N)=O [probe 6] ({Biotin-PEG4}-[Bpa]TGGV[X1]KPHR-NH2)
- spectral count, spiked-in (JMJD2A/KDM4A [4]): 5
- spectral count, endogenous (HDAC1/2; 20 μM probe 6): 8
- spectral count, spiked-in (HDAC1/2; [5]): 3
